High-throughput results deposited in PubChem by several laboratories.
The list is not random: actives were taken first. Their share in the collection is about 12%.
WT yeast gro inh: growth inhibition of WT strain, primary screen, mitochondrial fusion inhibitor project, WT and mutant strains, chemical genetic; mitochondrial fusion phenotypic screen; inhibition, % at 10 µM; 190,000 compounds, 2.1% hits; in the data active means inhibition above about 58%; tested in S. cerevisiae
RAM inhibit: inhibitors of the yeast RAM network, primary screen, dse1pr::URA3 reporter, 5-FOA selection; S. cerevisiae dse1pr::URA3 reporter, 5-FOA growth OD615, 2 d; analog-sensitive cbk1-as2 kinase mutant strain; inhibition, % at 50 µM; 190,000 compounds, 1.8% hits;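 active means inhibition above a set limit, 3 SD over mean compound inhibition, cut at about 8.4% in these data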;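 further: inhibition rescues growth on 5-FOA so higher OD means more RAM inhibition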
ABCB1 block: ABCB1 efflux pump inhibitors, primary screen, cell-based, multiplex, flow cytometry, ABCG2 counter-screen; ATP-dependent translocase ABCB1 (Homo sapiens), P08183; CCRF-Adr cells, JC-1 efflux; inhibition, % at 6.6 µM; 190,000 compounds, 0.067% hits; AID 1326, 2008; in the data active means inhibition above about 40%;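 further: higher value means more JC-1 retained so stronger ABCB1 efflux block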
ABCG2 block: ABCG2 efflux pump inhibitors, primary screen, multiplex with ABCB1, IgMXP3 cells, flow cytometry; Broad substrate specificity ATP-binding cassette transporter ABCG2 (Homo sapiens), Q9UNQ0; 190,000 compounds, 0.1% hits; AID 1325, 2008; JC-1 efflux; inhibition, % at 6.6 µM;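 active means inhibition above 80%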
Target sequence (Q9UNQ0 whole entry, looked up): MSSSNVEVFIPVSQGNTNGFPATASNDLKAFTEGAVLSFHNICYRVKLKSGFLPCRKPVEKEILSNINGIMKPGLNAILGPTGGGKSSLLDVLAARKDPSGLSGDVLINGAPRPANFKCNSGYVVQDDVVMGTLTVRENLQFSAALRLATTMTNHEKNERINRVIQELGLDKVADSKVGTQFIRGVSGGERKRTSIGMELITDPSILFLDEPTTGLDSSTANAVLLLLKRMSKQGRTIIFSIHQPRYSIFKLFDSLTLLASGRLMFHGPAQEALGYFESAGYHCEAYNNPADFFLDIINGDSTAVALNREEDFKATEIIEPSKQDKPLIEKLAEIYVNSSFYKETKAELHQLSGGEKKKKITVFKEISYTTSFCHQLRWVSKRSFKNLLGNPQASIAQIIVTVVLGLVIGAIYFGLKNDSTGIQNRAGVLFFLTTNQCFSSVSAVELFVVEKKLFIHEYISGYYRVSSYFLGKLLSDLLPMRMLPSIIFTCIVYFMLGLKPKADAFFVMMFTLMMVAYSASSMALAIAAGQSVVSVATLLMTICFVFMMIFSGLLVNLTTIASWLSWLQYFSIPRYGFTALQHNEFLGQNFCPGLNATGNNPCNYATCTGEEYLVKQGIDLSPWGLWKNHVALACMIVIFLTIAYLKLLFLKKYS
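Test system: IgMXP3 (ABCG2) plus far-red-tagged CCRF-Adr (ABCB1) cells / Amount: 3 million cells/mL in well / Reagent: JC-1 transporter substrate / Timing: 10 min compound exposure, 25 °C / Signal: flow cytometry, 530 nm JC-1 signal / Read-out: percent efflux inhibition, scaled nicardipine 100% to DMSO 0% / Benchmarks: nicardipine as high control, DMSO as low control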
Lmaj promast: Leishmania major promastigote growth inhibition, primary screen | inhibition, % at 10 µM | 200,000 compounds, 9% hits | AID 1063, 2008 | Leishmania major promastigotes, resazurin fluorescence viability; in the data active means inhibition above about 50%;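 further: promastigotes grown with compound for 44 hours at 28 °C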
Each line names hits and unclear results; the compound was inactive in the other large screens.

c1ccc(-c2nnc3n2N=C(c2ccc4c(c2)OCO4)CS3)nc1	RAM inhibit 9.2
O=C(NCc1n[nH]c(=S)n1-c1ccc(Cl)c(Cl)c1)c1ccc(S(=O)(=O)N2CCOCC2)cc1	none
Cc1cc(SCC(=O)NCCC2=CCCCC2)nc2ccccc12	WT yeast gro inh 69
CS(=O)(=O)Nc1ccc(C(=O)Nc2ccc(S(=O)(=O)N3CCCC3)cc2)cc1	none
CN(C)CCOC(C1CCCCC1)C1CCCCC1	Lmaj promast 50.4
CCn1c2ccccc2c2cc(NC(=O)c3ccc(Br)o3)ccc21	none
O=C(CCS(=O)(=O)c1cccs1)Nc1ccc(C(=O)NC2CCCC2)cc1	none
O=C(Nc1ccc2c(c1)Cc1ccccc1-2)c1cccnc1	none
O=C(Nc1cc(C(F)(F)F)ccc1N1CCCCC1)c1ccc(Br)o1	RAM inhibit 11
CCOC(=O)c1cc(C(=O)c2ccccc2O)cn2c(=O)c3c(C)c(C)sc3nc12	none
CC(C)NC(=S)N/N=C/c1ccc(C(C)(C)C)cc1	WT yeast gro inh 61.5
COc1ccc(NC(=S)NCCN2CCOCC2)c(OC)c1	none (no result: WT yeast gro inh, RAM inhibit, ABCB1 block, ABCG2 block)
O=C(CSc1nnc(-c2ccncc2)n1Cc1ccccc1)NCCc1ccccc1	none
CC1Oc2ccccc2OC1(O)c1ccc2ccccc2n1 (stereo not given)	none
CC(=O)N1CCN(CCN=CC2=C(O)CC(c3cccs3)CC2=O)CC1 (stereo not given)	none
COc1cccc2c3c(c(C)nc12)CCN3c1ccccc1	Lmaj promast 77.8
COc1ccc(-c2nnc3n2N=C(C)CS3)cc1	none
COc1ccccc1Nc1nc(-c2sc(NC(=O)c3ccc([N+](=O)[O-])cc3)nc2C)cs1	none
COc1ccc(N2CCN(C(=O)c3ccc(CS(=O)(=O)c4ccc(OC)cc4)o3)CC2)cc1	Lmaj promast 81
CCn1c(CNC(=O)COc2ccc(C(C)C)cc2)nnc1SCC(=O)Nc1ccc(F)cc1	RAM inhibit 10.0 (no result: WT yeast gro inh)
Nc1c(C(=O)Nc2ccc(Cl)c(Cl)c2)sc2nc(-c3cccnc3)ccc12	Lmaj promast 59
CC(C)CC(c1nnnn1C1CCCCC1)N1CCN(c2ncccn2)CC1 (stereo not given)	Lmaj promast 63
CCCOc1ccc(Br)cc1/C=N/O	none
CC(=O)c1cccc(N=c2scc(-c3ccc(S(=O)(=O)N4CCOCC4)cc3)n2CCO)c1	Lmaj promast 95
COc1ccc(-c2nc3ccccc3c(=O)n2CCN2CCOCC2)cc1	none
CCCN(CCC)CCCNC(=S)Nc1ccc2nc(N3CCN(CC)CC3)cc(C)c2c1	Lmaj promast 93.7
CC(=O)/C(N=Nc1ccc2c(c1)OCO2)=C(\C)O	Lmaj promast 57
CC1(C)CC(N2CCCCC2)=CC(=[N+]2CCCCC2)C1	Lmaj promast 100.1
Cc1ccc(NCC(=O)N/N=C/c2cccc(Oc3ccccc3)c2)cc1	RAM inhibit 10
COC(=O)C1CCN(c2ccc(Cl)nn2)CC1	none
Cc1c(N=C2NC(=O)/C(=C/c3ccc(O)cc3)S2)c(=O)n(-c2ccccc2)n1C	none
CCn1c(C)[n+](Cc2ccccc2)c2ccc(Cl)cc21	none
O=C(NCc1ccc(Cl)cc1)C1CCN(S(=O)(=O)N2CCOCC2)CC1	none
NC(=O)CSc1nnnn1-c1ccccc1Cl	none
COc1ccc(/C=N/NC(=O)c2nonc2C)cc1	none
N#CC1=C(N)NC(=S)C(C(N)=O)C1c1ccc([N+](=O)[O-])cc1 (stereo not given)	none
CCOC(=O)c1cc2c(ccn2C)n1CC(=O)N1CCC(Cc2ccccc2)CC1	Lmaj promast 95
Cc1cc(C)nc(NC2=NC3CCCCC3N2)n1 (stereo not given)	Lmaj promast 64
CCC(Oc1ccccc1)C(=O)NCc1ccc(S(N)(=O)=O)cc1 (stereo not given)	none
COc1cc(CNCCN(C)C)c(Br)cc1OCC(=O)NCc1ccccc1	Lmaj promast 99
CCCCNC(=O)/C(=C\c1ccc([N+](=O)[O-])o1)NC(=O)c1ccccc1	Lmaj promast 67.2
CNc1oc(-c2ccc(Cl)cc2)nc1P(=O)(c1ccccc1)c1ccccc1	WT yeast gro inh 62
C/C=C/c1cc(CN2CCN(c3ccc(OC)cc3)CC2)c(O)c(OC)c1	none
S=C(NCCc1ccc(Cl)cc1)NC1CCCC1	WT yeast gro inh 65
N#Cc1ccccc1NC(=O)COC(=O)/C=C/c1cn(-c2ccccc2)nc1-c1ccc(Cl)cc1	none
CC(=O)c1cc(CN2CCN(Cc3ccccc3)C(CCO)C2)cs1 (stereo not given)	Lmaj promast 65
S=C(NCCc1ccc(Cl)cc1)Nc1ccc(Cl)cc1Cl	none
CCN(CCNC(=O)C1CCN(Cc2nc(-c3ccc(Cl)cc3)oc2C)CC1)c1ccccc1	none
CCCC(=O)N1CCN(c2ccc(NC(=O)c3cc4ccccc4o3)cc2Cl)CC1	Lmaj promast 60
CCCOc1ccc(C(O)C(CN2CCOCC2)c2ccccc2)cc1 (stereo not given)	Lmaj promast 89
CCc1cccc(C)c1NC(=S)NCCc1c(C)[nH]c2ccc(C)cc12	WT yeast gro inh 61.7
COc1ccc(C2CC(c3ccccc3)=NN2C(=O)CN2CCN(Cc3ccccc3)CC2)cc1 (stereo not given)	Lmaj promast 54
COc1cc(OC)cc(C(=O)NCCC(=O)NCCc2ccc(OC)c(OC)c2)c1	Lmaj promast 56.8 (no result: ABCB1 block)
CCn1c(N2CCN(S(=O)(=O)c3ccccc3C(F)(F)F)CC2)nc2ccccc21	Lmaj promast 74
Cc1ccc(-n2c(-c3ccc(Br)cc3)c[n+]3c2CCc2ccc4cccnc4c2-3)cc1	Lmaj promast 100
Cc1ccc(S(=O)(=O)/C(C#N)=C/c2c(N3CC(C)OC(C)C3)nc3c(C)cccn3c2=O)cc1 (stereo not given)	Lmaj promast 97.2
Cc1c(NC(=O)c2ccc(N3CCCC3)c([N+](=O)[O-])c2)cccc1-c1nc2ccccc2s1	Lmaj promast 71.3
COCCN(C(=O)CSc1nncn1-c1ccccc1)c1c(N)n(Cc2ccccc2)c(=O)[nH]c1=O	Lmaj promast 54
O=C(CSc1nc2c(c(=O)n1-c1ccc(Cl)cc1)SCC2)N1CCCC1	none
O=C(CCSc1ccc(Cl)cc1)NC1CCCCC1	none
COc1ccc(N2CCN(C(c3ccccc3OC)c3nnnn3C3CCCC3)CC2)cc1 (stereo not given)	Lmaj promast 59.3
COCCN(C(=S)Nc1cccc(C)c1)C(C)c1cccnc1 (stereo not given)	Lmaj promast 64
Brc1cccc(CNc2nc3ccccc3n2CCN2CCOCC2)c1	none
CCOc1ccccc1CN1CCN(S(=O)(=O)CC)CC1	Lmaj promast 82
O=C(CNCC1CCCO1)NCc1ccco1 (stereo not given)	none
CN1CCN(C(=S)c2ccc(Cl)cc2)CC1	Lmaj promast 90
CSc1cccc(NC(=O)CCCOc2ccccc2)c1	none
CN(c1ccccc1)S(=O)(=O)c1cccc(NC(=O)Cn2cnc3ccccc3c2=O)c1	Lmaj promast 97.8
CCOc1cc(/C=N/n2cnnc2)ccc1OS(=O)(=O)c1ccc(C)cc1	Lmaj promast 79
